This is an account of results in ChEMBL document CHEMBL3102834, “Discovery of 5-substituted pyrrolo[2,3-d]pyrimidine antifolates as dual-acting inhibitors of glycinamide ribonucleotide formyltransferase and 5-aminoimidazole-4-carboxamide ribonucleotide formyltransferase in de novo purine nucleotide biosynthesis: implications of inhibiting …” (J Med Chem, 2013).

The subject of experiment [1] is KB. The experiment in a line: Cytotoxicity against human KB cells expressing human RFC/FRalpha/PCFT after 96 hrs by CellTitre-Blue fluorescence assay. In kind it is functional, cell-based. The method, boiled down: (§1)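 KB cells were grown in FF-RPMI with DFBS and 2 nM LCV, exposed to antifolate (0–1 μM) for 96 h at 37 °C, and read by CellTiter-Blue fluorescence. IC50 was taken from dose–response curves relative to untreated cells. Protection arms added adenosine 60 μM, thymidine 10 μM, AICA 320 μM, or folic acid 200 nM. Means of 3–10 experiments.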

Experiment [2] is described as follows: Cytotoxicity against chinese hamster PC43-10 cells expressing human RFC after 96 hrs by CellTitre-Blue fluorescence assay. Particulars: Cricetulus griseus, PC43-10, 96 h. It counts as functional, cell-based. The method, boiled down:
(§2)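 CHO sublines were grown in FF-RPMI/DFBS; transfectants were maintained with G418. Cells were exposed to antifolate (0–1 μM) for 96 h at 37 °C with 2 nM LCV (RT16) or 25 nM LCV (R2/PCFT4). PC43-10 cells were grown in standard RPMI1640/DFBS instead. FRα specificity was tested by adding 200 nM folic acid. Viable cells were read by CellTiter-Blue fluorescence (ex 560/em 590), and IC50 was taken from dose–response curves; means of 3–10 experiments.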

Experiment [3] relates to KB. The experiment in a line: Cell cycle arrest in human KB cells assessed as accumulation at S phase at 1 uM after 96 hrs by propidium iodide staining-based flow cytometry (reference value: 15.9%). It counts as functional.
Experiment [4] in a line: Cytotoxicity against chinese hamster RT16 cells expressing human FRalpha after 96 hrs by CellTitre-Blue fluorescence assay in presence of folic acid. The conditions noted are these: Cricetulus griseus, RT16, 96 h. It counts as functional, cell-based. The method, boiled down: as §2
In experiment [5] the test system is KB. Nature of the experiment: Cell cycle arrest in human KB cells assessed as accumulation at G1/G0 phase at 1 uM after 96 hrs by propidium iodide staining-based flow cytometry (reference value: 67.4%). In kind it is functional. Background: In flow cytometry, cells or beads pass a laser one at a time.
Experiment [6] concerns KB. The experiment in a line: Cytotoxicity against human KB cells expressing human RFC/FRalpha/PCFT after 96 hrs by CellTitre-Blue fluorescence assay in presence of thymidine. It counts as functional, cell-based. The method, boiled down: as §1
In experiment [7] the target is T1, Reduced folate transporter (Homo sapiens) (UniProt P41440).
T1 sequence (whole entry): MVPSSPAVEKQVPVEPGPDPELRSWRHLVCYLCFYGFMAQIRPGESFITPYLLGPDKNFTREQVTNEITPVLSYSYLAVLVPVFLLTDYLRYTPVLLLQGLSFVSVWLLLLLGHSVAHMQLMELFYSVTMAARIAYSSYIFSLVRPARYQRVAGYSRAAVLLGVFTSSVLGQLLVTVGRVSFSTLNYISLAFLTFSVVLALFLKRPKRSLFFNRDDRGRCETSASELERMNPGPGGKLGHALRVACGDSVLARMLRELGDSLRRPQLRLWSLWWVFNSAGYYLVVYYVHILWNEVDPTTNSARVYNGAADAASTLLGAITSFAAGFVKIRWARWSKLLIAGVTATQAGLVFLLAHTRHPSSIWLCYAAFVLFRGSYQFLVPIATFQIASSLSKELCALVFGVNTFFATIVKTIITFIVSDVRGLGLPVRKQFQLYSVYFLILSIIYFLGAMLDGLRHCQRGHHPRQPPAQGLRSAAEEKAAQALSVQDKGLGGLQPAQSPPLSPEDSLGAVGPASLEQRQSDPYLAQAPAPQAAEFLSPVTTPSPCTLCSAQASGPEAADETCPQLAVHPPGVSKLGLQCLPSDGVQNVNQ
The experiment in a line: Inhibition of human RFC expressed in chinese hamster PC43-10 cells assessed as reduction of [3H]MTX uptake at 10 uM after 48 hrs by scintillation counting analysis relative to control. In kind it is cell-based. The method, boiled down:
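PC43-10 CHO cells expressing human RFC (~1.5 × 10^6) were seeded 48 h before assay. Uptake of 0.5 μM [3H]MTX was run in Hank's balanced salts for 2 min at 37 °C, with or without 10 μM unlabelled inhibitor, and stopped with ice-cold PBS. Cells were dissolved in 0.5 N NaOH, counted by scintillation and normalised to Folin-phenol protein (pmol/mg). RFC-null R2 cells gave baseline. Three experiments.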

Experiment [8] concerns KB. Nature of the experiment: Cytotoxicity against human KB cells expressing human RFC/FRalpha/PCFT after 96 hrs by CellTitre-Blue fluorescence assay in presence of folic acid. It counts as functional, cell-based. The method, boiled down: as §1
The test system of experiment [9] is KB. Nature of the experiment: Cell cycle arrest in human KB cells assessed as accumulation at G2/M phase at 1 uM after 96 hrs by propidium iodide staining-based flow cytometry (reference value: 13.2%). It counts as functional.
The test system of experiment [10] is R2. Nature of the experiment: Cytotoxicity against chinese hamster R2 cells expressing human PCFT4 after 96 hrs by CellTitre-Blue fluorescence assay. It counts as functional, cell-based, Cricetulus griseus. The conditions noted are these: R2, 96 h.
Experiment [11] in a line: (§3) Inhibition of GARFTase in human KB cells assessed as incorporation of [14C]-glycine into [14C]-formyl GAR incubated 30 mins prior to [14C]-glycine addition measured after 16 hrs by radiometric assay in presence of azaserin. In kind it is cell-based. A digest of the protocol:
(§4)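 KB cells were preincubated 1 h in folate- and glutamine-free medium with 2 nM LCV and a range of drug concentrations. Azaserine (4 μM final) was added for 30 min, then 2 mM glutamine and [14C(U)]glycine (0.1 mCi/L) for 16 h at 37 °C. TCA extracts were ether-washed and run on AG1×8 anion exchange. [14C]formyl GAR was measured per mg protein, and IC50 was set against DMSO controls; three experiments.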

Experiment [12] has as its system KB. The experiment is described as §3. In kind it is cell-based. A digest of the protocol: as §4
The subject of experiment [13] is KB. Nature of the experiment: Induction of apoptosis in human KB cells assessed as necrotic cells at 1 uM after 96 hrs by Annexin V-FITC/7-AAD staining-based flow cytometry (RVB = 7.80%). In kind it is functional.
Experiment [14] relates to KB. Nature of the experiment: Induction of apoptosis in human KB cells assessed as viable cells at 1 uM after 96 hrs by Annexin V-FITC/7-AAD staining-based flow cytometry (RVB = 89.6%). Particulars: read-out: Activity. It counts as functional.
Experiment [15] has as its system R2. The experiment in a line: Cytotoxicity against chinese hamster R2 cells after 96 hrs by CellTitre-Blue fluorescence assay. Particulars: Cricetulus griseus, R2, 96 h.
Experiment [16] relates to KB. The experiment in a line: Cytotoxicity against human KB cells expressing human RFC/FRalpha/PCFT after 96 hrs by CellTitre-Blue fluorescence assay in presence of AICA. It counts as functional, cell-based. The method, boiled down: as §1
Experiment [17] concerns KB. The experiment in a line: Cell cycle arrest in human KB cells after 48 hrs by propidium iodide staining-based flow cytometry. In kind it is functional. The method, boiled down:
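KB cells exposed to 1 μM drug for 48 h in FF-RPMI with 10% DFBS and 2 nM LCV, harvested by trypsin and fixed in ice-cold ethanol. Stained with 50 μg/mL PI plus 100 μg/mL RNase for at least 20 min at room temperature in the dark. Flow cytometry counted at least 10 000 events. G1/G0, S, G2/M and sub-G1 fractions were fitted by Watson Pragmatic model.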

Experiment [18] has as its target Folate receptor alpha (Homo sapiens) (UniProt P15328). The experiment in a line: Displacement of [3H]folic acid from human FRalpha expressed in chinese hamster RT16 cells after 15 mins by scintillation counting analysis. It counts as cell-based. A digest of the protocol: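 FRα-expressing RT16 CHO cells (~1.5 × 10^6) were grown as monolayers. Bound folates were stripped with ice-cold acetate buffer (pH 3.5), then neutralised with HEPES-buffered saline (pH 7.4). Cells were then competed with [3H]folic acid against graded unlabelled ligand. Bound label read by scintillation, normalised to Folin-phenol protein (pmol/mg). Relative affinity = inverse molar ratio for 50% displacement, folic acid set at 1. Three experiments.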
For orientation: Displacement assays read how much labelled ligand stays bound in the presence of the test substance.

For experiment [19], the system named is KB. Nature of the experiment: Induction of apoptosis in human KB cells assessed as late apoptotic cells at 1 uM after 96 hrs by Annexin V-FITC/7-AAD staining-based flow cytometry (reference value: 2.09%). In kind it is functional.

Activity calls are given as the source filed them. The rule behind the calls is not given here.

Chain of Folate receptor alpha (Homo sapiens) (P15328 25-234 limits assumed): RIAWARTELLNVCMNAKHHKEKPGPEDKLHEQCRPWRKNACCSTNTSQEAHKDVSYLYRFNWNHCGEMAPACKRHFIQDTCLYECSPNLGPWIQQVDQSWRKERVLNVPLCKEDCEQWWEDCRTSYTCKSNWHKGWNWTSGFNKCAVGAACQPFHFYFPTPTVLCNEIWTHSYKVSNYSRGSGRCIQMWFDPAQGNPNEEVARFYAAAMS

On to `Nc1nc2[nH]cc(CCCCc3ccc(C(=O)N[C@@H](CCC(=O)O)C(=O)O)cc3)c2c(=O)[nH]1`, for which the IC50 with KB [1] was 12.7 nM; in experiment [2], 56.6 nM; in experiment [4], more than 1000 nM; in the experiment with KB [8] it was 700 nM; with R2 [10] it was 840 nM; in experiment [11], 29.7 nM. In the experiment on R2 [15], the IC50 is more than 1000 nM. The Activity was 48.2% with KB [3]; 12.9% in the experiment on KB [5]; 2.3% with KB [9]; 0.456% with KB [13]; 26.7% in the experiment with KB [19]. Also, the result (in the experiment with KB [6]; with KB [16]; in the experiment with KB [17]; in [18]) was Active. Besides, the inhibition in experiment [7] was more than 90%; in the experiment with KB [12] it was “Dose-dependent effect”. The viability at 1 µM in the experiment on KB [14] stood at 39%.

A word on the IC50: it is the concentration that inhibits the measured activity by half. What is called inhibition is the share of the control response that was lost under treatment.
